Consider five compounds from ChEMBL document CHEMBL1151326, “Phytoalexins from hairy roots of Hyoscyamus albus treated with methyl jasmonate” (1998).

One assay relates to Staphylococcus aureus. The assay is described as follows: Antibacterial activity against Staphylococcus aureus after 2 days by agar plate dilution method. As to conditions: 48 h. Format: functional. The gist of the method:
(§1)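 Agar plate dilution: each sample concentration is incorporated into soybean casein digest (SCD) agar. Gram-positive bacteria are applied to the agar surface and incubated 2 days at 30 °C. Activity is judged by whether colonies form.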

The next assay concerns Bacillus subtilis. Briefly: Antibacterial activity against Bacillus subtilis after 2 days by agar plate dilution method. In kind it is functional. As to conditions: 48 h. The gist of the method: as §1
The test system of a further assay is Botrytis cinerea. The assay is described as follows: Antifungal activity against Botrytis cinerea after 2 days by agar plate dilution method. In kind it is functional, organism-based. The gist of the method: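 Agar plate dilution: each sample concentration is incorporated into potato dextrose (PD) agar. Fungus is applied to the agar surface and incubated 2 days at 30 °C. Activity is judged by whether spores form.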

Values after ≈ are worked out from the molar mass of the structure shown. Active and inactive are the calls of the source.

Usually MIC stands for the smallest concentration in the dilution series that meets the test's criterion for growth inhibition. A lower MIC goes with inhibition by little substance. On to `C=C(C)[C@@H]1C[C@@H](OC(=O)C=C(C)C)[C@@]2(C1)C(C)=CC(=O)[C@H](O)[C@H]2C`, for which the MIC in the assay with Staphylococcus aureus was 100 µg/mL (≈ 301 µM); in the assay with Bacillus subtilis it was 250 µg/mL (≈ 752 µM).
On the same counts, the results for `C=C(C)[C@@H]1C[C@@H](O)[C@@]2(C1)C(C)=CC(=O)[C@H](O)[C@H]2C` are 500 µg/mL (≈ 2000 µM) and 500 µg/mL (≈ 2000 µM).
Turning to `C=C(C)[C@@H]1C[C@@H](OC(=O)/C(C)=C/C)[C@@]2(C1)C(C)=CC(=O)[C@H](O)[C@H]2C`, the figures for the MIC against Staphylococcus aureus and with Bacillus subtilis were 100 µg/mL (≈ 301 µM) and 250 µg/mL (≈ 752 µM), respectively. For the same compound, the outcome in the assay with Botrytis cinerea was Active.
For the compound `C=C(C)[C@@H]1C[C@@H](OC(=O)C(C)C)[C@@]2(C1)C(C)=CC(=O)[C@H](O)[C@H]2C`, the MIC in the assay with Staphylococcus aureus and with Bacillus subtilis was 250 µg/mL (≈ 780 µM) each time.
For `C=C(C)[C@@H]1CC[C@@]2(C1)C(C)=CC(=O)C[C@H]2C` [SOLAVETIVONE], the MIC in the assay with Staphylococcus aureus and in the assay with Bacillus subtilis was 100 µg/mL (≈ 458 µM) in each case.
